Calls of active or inactive are those of the source.
Experiments:
Mus musculus [1] = assay: Inhibition of FAAH in C57Bl/6J mouse liver assessed as increase of N-palmitoyl ethanolamine level at 30 mg/kg, ip after 1 hr relative to control; type: functional; conditions: route intraperitoneal
[2] = molecular target: T1, Fatty-acid amide hydrolase 1 (Homo sapiens) (UniProt O00519); assay: Competitive inhibition of full-length human FAAH expressed in COS-7 cells by Lineweaver-Burk analysis; type: cell-based
T1 sequence (whole entry): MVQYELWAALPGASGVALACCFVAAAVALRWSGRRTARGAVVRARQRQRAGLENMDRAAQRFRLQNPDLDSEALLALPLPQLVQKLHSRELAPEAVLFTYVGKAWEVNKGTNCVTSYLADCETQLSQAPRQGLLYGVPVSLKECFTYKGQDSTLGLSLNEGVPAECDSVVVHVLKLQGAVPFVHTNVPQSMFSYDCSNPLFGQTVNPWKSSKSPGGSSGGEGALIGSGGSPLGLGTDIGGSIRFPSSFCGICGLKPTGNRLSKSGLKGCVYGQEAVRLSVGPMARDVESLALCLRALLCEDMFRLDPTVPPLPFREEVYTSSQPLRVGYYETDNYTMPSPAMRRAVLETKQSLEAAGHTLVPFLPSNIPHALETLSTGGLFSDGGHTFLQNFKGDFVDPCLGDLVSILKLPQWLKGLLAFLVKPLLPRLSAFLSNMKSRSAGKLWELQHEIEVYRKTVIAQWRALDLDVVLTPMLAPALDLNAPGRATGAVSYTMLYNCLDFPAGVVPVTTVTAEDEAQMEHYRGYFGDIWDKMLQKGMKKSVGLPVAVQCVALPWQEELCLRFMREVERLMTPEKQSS
In short: (§1)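 Solubilized membrane lysate of COS-7 cells transiently transfected with full-length human FAAH cDNA. Aliquots quenched in 0.1 N HCl at three times; oleamide/oleic acid extracted into EtOAc and separated by TLC. Initial rates (≤10–20% conversion) analysed by Lineweaver–Burk plot.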

Mus musculus [3] = assay: Inhibition of FAAH in C57Bl/6J mouse brain assessed as increase of 2-arachidonoylglycerol level at 30 mg/kg, ip after 1 hr relative to control; type: functional; conditions: route intraperitoneal
In short: (§2)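 Male C57Bl/6J mice (<6 months, 20–28 g) dosed i.p. at 30 mg/kg in 18:1:1 saline:ethanol:emulphor emulsion; brains taken 1 h later. One mouse in the initial screen, 3 per group in the follow-up. Brain homogenized in CHCl3:MeOH:Tris pH 8.0 with deuterated lipid standards; organic extract quantified by reverse-phase C18 LC-ESI-MS/MS against vehicle controls.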

Mus musculus [4] = assay: Inhibition of FAAH in C57Bl/6J mouse liver assessed as increase of 2-arachidonoylglycerol level at 30 mg/kg, ip after 1 hr relative to control; type: functional; conditions: route intraperitoneal
[5] = molecular target: T1, Fatty-acid amide hydrolase 1 (Homo sapiens); assay: Reversible inhibition of full-length human FAAH expressed in COS-7 cells by Lineweaver-Burk analysis; type: cell-based; in short: as §1
Mus musculus [6] = assay: Inhibition of FAAH in C57Bl/6J mouse liver assessed as increase of anandamide level at 30 mg/kg, ip after 1 hr relative to control; type: functional; conditions: route intraperitoneal
[7] = molecular target: T2, Fatty-acid amide hydrolase 1 (Rattus norvegicus, UniProt P97612); assay: Inhibition of rat recombinant FAAH expressed in Escherichia coli assessed as [14C]-labeled oleamide to oleic acid conversion
T2 sequence (P97612 whole entry): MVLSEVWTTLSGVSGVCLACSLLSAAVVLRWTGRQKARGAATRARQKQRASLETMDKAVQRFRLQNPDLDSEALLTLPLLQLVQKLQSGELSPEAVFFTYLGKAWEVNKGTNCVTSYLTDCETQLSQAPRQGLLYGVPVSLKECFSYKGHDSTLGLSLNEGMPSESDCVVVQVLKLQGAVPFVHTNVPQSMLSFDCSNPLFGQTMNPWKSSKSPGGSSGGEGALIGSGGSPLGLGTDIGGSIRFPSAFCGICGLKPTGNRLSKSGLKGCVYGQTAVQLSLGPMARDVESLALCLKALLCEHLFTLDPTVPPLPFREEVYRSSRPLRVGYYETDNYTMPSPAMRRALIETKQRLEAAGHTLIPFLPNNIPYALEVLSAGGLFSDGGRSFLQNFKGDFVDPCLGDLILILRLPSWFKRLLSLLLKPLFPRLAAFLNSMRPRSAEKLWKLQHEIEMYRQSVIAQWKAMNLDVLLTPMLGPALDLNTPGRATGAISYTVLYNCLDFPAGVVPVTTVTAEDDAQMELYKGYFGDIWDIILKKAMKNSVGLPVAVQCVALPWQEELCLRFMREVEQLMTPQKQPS

Mus musculus [8] = assay: Inhibition of FAAH in C57Bl/6J mouse brain assessed as increase of N-palmitoyl ethanolamine level at 30 mg/kg, ip after 1 hr relative to control; type: functional; conditions: route intraperitoneal; in short: as §2
Mus musculus [9] = assay: Inhibition of FAAH in C57Bl/6J mouse brain assessed as increase of 2-arachidonoylglycerol level at 50 mg/kg, po after 1 hr relative to control; type: functional
In short: (§3)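 Male C57Bl/6J mice (<6 months, 20–28 g) given compound orally as a PEG300 solution at 10, 25 or 50 mg/kg, with 3 mice per group in the 50 mg/kg p.o. comparison; brains collected 1 h post-dose. Lipids extracted in CHCl3:MeOH:Tris pH 8.0 with deuterated internal standards, then measured by C18 LC-ESI-MS/MS relative to vehicle-treated mice.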

Mus musculus [10] = assay: Inhibition of FAAH in C57Bl/6J mouse brain assessed as increase of anandamide level at 50 mg/kg, po after 1 hr relative to control; type: functional; in short: as §3
Mus musculus [11] = assay: Inhibition of FAAH in C57Bl/6J mouse brain assessed as increase of anandamide level at 30 mg/kg, ip after 1 hr relative to control; type: functional; conditions: route intraperitoneal; in short: as §2
Mus musculus [12] = assay: Inhibition of FAAH in C57Bl/6J mouse brain assessed as increase of N-palmitoyl ethanolamine level at 50 mg/kg, po after 1 hr relative to control; type: functional; in short: as §3
Mus musculus [13] = assay: Antinociceptive activity in CD1 mouse assessed as thermal-stimulus induced tail flick latency at 1.8 to 5.6 mg/kg, iv after 30 to 60 mins; type: functional, organism-based
In short: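 Tail flick at 52 °C in mice, dosed i.v. Baseline responders within 5 s were kept and retested at several times after dosing. Cut-off 10 s, scored 100%. % antinociception = 100 × (test latency − control latency)/(10 − control latency).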

Mus musculus [14] = assay: Inhibition of FAAH in C57Bl/6J mouse brain assessed as increase of arachidonic acid level at 30 mg/kg, ip after 1 hr relative to control; type: functional; conditions: route intraperitoneal; in short: as §2
[15] = Half life in rat liver microsomes; type: ADME, Microsome
[16] = Half life in human liver microsomes; type: ADME, Microsome
Mus musculus [17] = assay: Antinociceptive activity in CD1 mouse assessed as thermal-stimulus induced tail flick latency at 1 to 3.2 mg/kg, iv after 150 mins; type: functional, organism-based
In short: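 Mice given compound i.v.; tail-flick latency to 52 °C water measured at several times after dosing. Animals not responding within 5 s at baseline were excluded, and a 10 s cut-off was scored as 100%. % antinociception = 100 × (test − control latency)/(10 − control latency).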

Row | SMILES | fold change (FC) (Mus musculus [1]) | fold change (FC) (Mus musculus [3]) | fold change (FC) (Mus musculus [4]) | fold change (FC) (Mus musculus [6]) | fold change (FC) (Mus musculus [8]) | fold change (FC) (Mus musculus [10]) | fold change (FC) (Mus musculus [11]) | fold change (FC) (Mus musculus [14]) | other results
1 | O=C(O)c1cccc(-c2cnc(C(=O)[C@H]3CCc4cc(Oc5ccccc5)ccc4C3)o2)n1 | 2.1 | 1 | 1.1 | 5 | 2 | 3.5 | 1.5 | 0.7 | inhibition [2]: Active; inhibition [5]: Active; Ki [7]: 0.025 µM; fold change (FC) (Mus musculus [9]): 1.4; fold change (FC) (Mus musculus [12]): 3.7; Activity (Mus musculus [13]): Active
2 | O=C(CCCCCCc1ccccc1)c1ncc(-c2ccccn2)o1 | 1.6 | – | 0.9 | 7 | 4.6 | 11 | 3.3 | – | half-life [15]: 2 min
3 | O=C(c1ncc(-c2ccccn2)o1)C1CCc2cc(OCc3ccccc3)ccc2C1 (stereo unspecified) | – | – | – | – | – | – | – | – | half-life [16]: 12 min
4 | O=C(O)c1cccc(-c2cnc(C(=O)C3Cc4ccc(Oc5ccccc5)cc4C3)o2)n1 (stereo unspecified) | – | 0.9 | – | – | 1.2 | – | 1 | 0.8 | –
5 | O=C(c1ncc(-c2ccccn2)o1)C1Cc2ccc(Oc3ccccc3)cc2C1 (stereo unspecified) | – | 0.8 | – | – | 7.4 | – | 3 | 0.9 | –
6 | CN1CC[C@]23c4c5ccc(O)c4O[C@H]2[C@@H](O)C=C[C@H]3[C@H]1C5 | – | – | – | – | – | – | – | – | Activity (Mus musculus [17]): Active

Reference: ChEMBL document CHEMBL1765010, “Reversible competitive α-ketoheterocycle inhibitors of fatty acid amide hydrolase containing additional conformational constraints in the acyl side chain: orally active, long-acting analgesics” (J Med Chem, 2011)
